From PubChem
Rin1 Abl inh – blocks binding of human Rin1 to Abl; P00519+Q13671; TR-FRET Rin1/Abl binding, biochemical; inhibition, % at 7.35 µM; hit rate 0.4% among 360,000; AID 588664; in the data active = inhibition above about 5%, passing the limit was not always enough
MBD2 DNA inh – blocks human MBD2 binding to methylated DNA. TR-FRET, MBD2 binding to methylated oligonucleotide. inhibition, % at 4.4 µM. hit rate 0.31% among 370,000; in the data active = inhibition above about 13%
LEDGF integ inh – blocks HIV-1 LEDGF/p75-dependent DNA integration | TR-FRET IN-LEDGF/p75 DNA integration, Eu/Cy5 | inhibition, % at 3.7 µM | hit rate 0.64% among 370,000 | AID 743269;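 active = inhibition above the screen-wide mean plus 3 SD, cut at about 13% in these data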;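 also: signal is the Cy5 over europium emission ratio at 671 and 618 nm; 0% = plate median of compound wells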
TDP2 absorb – TDP2 (human) inhibition, absorbance primary screen; O95551; recombinant TDP2, T5PNP hydrolysis, p-nitrophenol absorbance 415 nm; inhibition, % at 12.8 µM; hit rate 0.34% among 370,000; AID 720702;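 active = inhibition above the mean of all tested compounds plus 3 SD, set per campaign, cut at about 25% in these data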;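 also: 0% = DMSO with enzyme and 100% = buffer with substrate but no TDP2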
Target sequence (O95551 whole entry, looked up): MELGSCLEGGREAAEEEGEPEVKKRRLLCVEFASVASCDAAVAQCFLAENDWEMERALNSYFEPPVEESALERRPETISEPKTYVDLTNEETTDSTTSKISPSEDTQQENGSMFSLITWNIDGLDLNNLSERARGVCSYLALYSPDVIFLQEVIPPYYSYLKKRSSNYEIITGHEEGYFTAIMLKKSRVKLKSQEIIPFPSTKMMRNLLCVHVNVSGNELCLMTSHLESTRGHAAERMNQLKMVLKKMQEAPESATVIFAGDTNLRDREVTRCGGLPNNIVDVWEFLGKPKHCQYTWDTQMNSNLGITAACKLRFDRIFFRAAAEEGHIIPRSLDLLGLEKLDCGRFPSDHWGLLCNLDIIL
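Test system: human TDP2 enzyme; Input: 120 nM TDP2 per well; Buffer or medium: Mg2+-containing Tris-HCl buffer, pH 7.5; Reagent: 5 mM T5PNP; Dosing: 12.8 µM single point, 1% DMSO; Incubation: reaction 2 h, 37 °C; Detection: p-Nitrophenol epi absorbance; Read-out: % inhibition relative to enzyme-containing and enzyme-free wells; Replicates: single well per compound.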
UHRF1 MBD2 ctr – blocks human UHRF1 binding to methylated DNA. Q96T88. UHRF1 binding to methylated oligo, TR-FRET. inhibition, % at 4.4 µM. hit rate 0.75% among 370,000. AID 687016; in the data active = inhibition above about 21%;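 also: UHRF1 SRA domain binding a hemimethylated CpG hairpin DNA probe; 0% = median of test compound wells and 100% = reference inhibitor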
IN multimer act – HIV-1 integrase multimerization activation, counter-screen. shares compounds with LEDGF integ inh. TR-FRET HIV-1 integrase multimerization, biochemical. activation, % at 7.7 µM. hit rate 17% among 2,000; in the data active = activation above about 8.9%
TRFRET interf – counter-screen for LEDGF/p75 integration inhibitors: TR-FRET optical interference | shares compounds with LEDGF integ inh | TR-FRET optical interference counterscreen, HIV-1 IN multimerization | inhibition, % at 7.7 µM | 2,000 tested, under 10 active | AID 1053135;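 active = inhibition above the mean over all tested compounds plus 3 SD, which no compound reached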;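 also: 0% = integrase with antibodies and DMSO and 100% = antibodies without integrase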
IN-LEDGF confirm – LEDGF/p75-dependent HIV-1 integration inhibition, confirmation. shares compounds with LEDGF integ inh. TR-FRET LEDGF/p75-dependent HIV-1 integration, biochemical. inhibition, % at 3.7 µM. hit rate 36% among 2,000. AID 1053136; in the data active = inhibition above about 14%
An asterisk follows results filed as active; . = no result given. Most compounds without a hit are left out; they make up all but 1.9% or so of the library.

SMILES | Rin1 Abl inh | MBD2 DNA inh | LEDGF integ inh | TDP2 absorb | UHRF1 MBD2 ctr | IN multimer act | TRFRET interf | IN-LEDGF confirm
COc1cc2c(cc1NC(=O)CSc1nnc(-c3cccc(Cl)c3)n1Cc1ccco1)oc1ccccc12 | . | 0 | -2 | 1 | 2 | . | . | .
O=C(C1=C(O)C(=O)N(Cc2ccco2)C1c1cccs1)c1cccs1 (configuration not stated) | -3 | 2 | 1 | 6 | 4 | . | . | .
Cc1nn(Cc2ccc(Cl)cc2Cl)c(C)c1NC(=O)c1ccc(COc2cc(Cl)ccc2Cl)o1 | -1 | -2 | 24* | -12 | 1 | 0 | 0 | -7
Cc1ccc(-c2cc(C(=O)NN=Cc3cccc(OCc4ccccc4)c3)[nH]n2)cc1C | . | -3 | 1 | -6 | -1 | . | . | .
N#Cc1ccc(S(=O)(=O)N2CCCc3nc(-c4ccc(Br)cc4)ccc32)cc1 | . | 1 | 3 | 1 | -1 | . | . | .
Cc1cc(C)c(-c2csc(NC(=O)C3=COCCO3)n2)c(C)c1 | -5 | 4 | -3 | 1 | 2 | . | . | .
O=C(Nc1ccccc1Oc1ccccc1)NC1CCCCN(Cc2cccc(Cl)c2)C1=O (configuration not stated) | . | -6 | 7 | -7 | -3 | . | . | .
Cc1ccc(C2/C(=C(/O)c3ccc(Br)cc3)C(=O)C(=O)N2Cc2ccco2)o1 (configuration not stated) | 2 | -5 | 15* | 5 | 2 | 0 | -2 | 16*
C[C@@H]1COc2cc(Br)ccc2S(=O)(=O)N1Cc1cn(CC2CCCCC2)nn1 | . | 1 | -2 | 12 | -2 | . | . | .
COc1ccc2nc(NCCNC(=S)NCCCN3CCOCC3)c(C#N)cc2c1 | 2 | -5 | 35* | -9 | 0 | 1 | -4 | -7
Nc1ccccc1C(O)(Cc1ccccc1)c1ccccc1 (configuration not stated) | 3 | 2 | 87* | 4 | 2 | 0 | 1 | -3
COc1ccc(N2C(=O)CSC2c2cccc(F)c2)cc1 (configuration not stated) | 0 | 3 | 29* | 6 | 13 | 1 | -7 | -9
CCOC(=O)[C@@]12CCC3=C1N(CCC3)C(=O)[C@H](CC(=O)NCc1cccc3ccccc13)C2 | . | 1 | -5 | 4 | -2 | . | . | .
CCCCCCCCN1C(=O)[C@@H](CC(=O)NCc2ccccc2)C[C@@]2(C(=O)OC)C1=C[C@H](COCc1ccccc1)O[C@@H]2C | . | 2 | -6 | -6 | 0 | . | . | .
CCN(CC(=O)Nc1c(F)cccc1F)C(=O)C1CC(=O)N(CCc2ccccc2)C1 (configuration not stated) | 2 | 2 | 35* | 14 | -1 | -2 | 12 | -10
O=C(O)CCCN1C(=O)/C(=C\c2ccco2)SC1=S | 2 | 6 | 35* | 0 | 52* | 7 | -26 | 40*
CCCc1cc(=O)[nH]c(SCC(=O)NC(=O)OCC)n1 | -3 | -6 | 25* | 8 | -2 | 1 | -5 | -10
COC(=O)C1=C(N)N(c2ccc(F)cc2)C2=C(C(=O)CCC2)C1c1ccc2c(c1)OCO2 (configuration not stated) | -1 | -2 | 18* | 0 | 4 | 0 | 0 | -10
O=Cc1cc(N=Nc2ccccc2Cl)ccc1O | 1 | 2 | 17* | 6 | -3 | -3 | 13 | 49*
COc1ccccc1N(CC(=O)NC1CCCCC1C)S(=O)(=O)c1cccs1 (configuration not stated) | 3 | -1 | 34* | 6 | 0 | 0 | 0 | 6
COc1ccc(N(C(=O)c2snc(C(N)=O)c2N)C(C(=O)NC2CCCC2)c2ccc(F)cc2)c(OC)c1 (configuration not stated) | 5 | -8 | 6 | -6 | -2 | . | . | .
CC(C)Oc1cccc(-c2n[nH]c(=S)n2N=Cc2cccc([N+](=O)[O-])c2)c1 | . | 0 | 6 | 4 | -2 | . | . | .
COc1cc(NC(=O)NC2CCCCN(Cc3ccc(Cl)cc3)C2=O)cc(OC)c1 (configuration not stated) | . | 0 | -3 | 16 | 1 | . | . | .
COC(=O)c1ccc2nc(-c3ccc(Cl)cc3)c(CC3CCCCC3)n2c1 | . | 7 | -1 | 1 | 17 | . | . | .
Cc1cccc(-c2cccc3c4c([nH]c23)[C@@H]2C[C@H](N(C)C(=O)c3ccccc3C)[C@H]([C@H](C)O)C(=O)N2CC4)c1 | . | -3 | 2 | 4 | -1 | . | . | .
COC(=O)Cc1ccc(NC(=S)Nc2ccc(N3CCOCC3)cc2)cc1 | -2 | -1 | 14* | 15 | -1 | 1 | -6 | -3
